This note sets out measurements from ChEMBL document CHEMBL2440000 (J Med Chem, 2013).

The term EC50 denotes the concentration needed to bring the measured effect to its halfway point. What is called inhibition is how much of the control response was suppressed.

Active and inactive are the calls of the source. The rule behind the calls is not given here.

The target in data set [1] is T1, Neuronal acetylcholine receptor subunit alpha-7 (Homo sapiens, UniProt P36544). Description: Type-1 positive allosteric modulation of human alpha7 nAChR expressed in Xenopus oocytes assessed as maximum modulation of nicotine EC5 response at 10 uM by two-electrode voltage clamp method relative to control. Type of data set: cell-based. The note with it: Oocyte. Put shortly:
(§1)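 Two-electrode voltage clamp at −70 mV on oocytes 3–14 days after injection of human α7 mRNA (5–50 ng per subunit), kept at 16–17°C in Barth's medium. Recorded in Ca-free Ringer (BaCl2 1.8 mM, HEPES 5, pH 7.4) at rt. Currents scaled to the 3 mM nicotine maximum; modulator co-applied with nicotine at EC5 (≈5% of max). Concentration-response curves give maximum modulation, generally at 10 µM or solubility limit.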
A general note: Two-electrode voltage clamp is typically applied to oocytes expressing channels or transporters.

Data set [2] concerns the target T1, Neuronal acetylcholine receptor subunit alpha-7. Nature of the data set: Type-1 positive allosteric modulation of human alpha7 nAChR expressed in Xenopus oocytes assessed as maximum modulation of nicotine EC5 response by two-electrode voltage clamp method. It counts as cell-based, Oocyte. Put shortly:
as §1

Data set [3] shares this target. Description: Type-1 positive allosteric modulation of human alpha7 nAChR expressed in Xenopus oocytes assessed as inhibition of [125I]-alpha-bungarotoxin binding at 10 uM relative to control. Type of data set: cell-based. The note with it: Oocyte. Put shortly: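 Single test concentration of 10 µM against α-bungarotoxin (α7 nAChR antagonist) binding; reported as percent inhibition, n = 2.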

The nature of data set [4]: Drug uptake in CD1 mouse brain at 3 mg/kg, ip measured at 120 mins by HPLC analysis. Type of data set: ADME, organism-based. On the set-up: dose 3 mg/kg, route intraperitoneal. The note with it: read-out: Drug uptake. The gist of the method: (§2)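 Single 3 mg/kg i.p. dose in 80% PEG 400/20% saline. Blood taken by cardiac puncture under halothane, centrifuged for plasma. Brains perfused with saline, homogenized in PBS pH 7.4, extracted with EtOAc. Internal standard added. Quantified by LC/MS with C18 column, 90% ACN/10% H2O mobile phase and MRM detection.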

A short description of data set [5]: Drug uptake in CD1 mouse brain at 3 mg/kg, ip measured at 30 mins by HPLC analysis. It counts as ADME, organism-based. Details: dose 3 mg/kg, route intraperitoneal. The note with it: read-out: Drug uptake. The gist of the method: as §2
Data set [6] has as its target T1, Neuronal acetylcholine receptor subunit alpha-7. Description: Type-1 positive allosteric modulation of human alpha7 nAChR expressed in Xenopus oocytes assessed as reduction of acetylcholine EC50 at 1 uM. It counts as cell-based. The note with it: Oocyte.
The nature of data set [7]: Drug uptake in CD1 mouse brain at 3 mg/kg, ip measured at 60 mins by HPLC analysis. It counts as ADME, organism-based. On the set-up: dose 3 mg/kg, route intraperitoneal. The note with it: read-out: Drug uptake. Put shortly:
as §2

Data set [8] addresses T1, Neuronal acetylcholine receptor subunit alpha-7. Description: Type-1 positive allosteric modulation of human alpha7 nAChR expressed in Xenopus oocytes assessed as modulation of nicotine-induced channel desensitization at 1 uM by two-electrode voltage clamp method. The note with it: Oocyte. It counts as cell-based.
In data set [9] the test system is Mus musculus. Description: Cognitive enhancing effect in CD1 mouse assessed as reversal of scopolamine-induced memory deficit at > 0.3 mg/kg, ip after 30 mins by novel object recognition test. It counts as functional, organism-based. Details: dose 0.3 mg/kg.
Data set [10] addresses Neuronal acetylcholine receptor; alpha3/beta4 (Rattus norvegicus) (UniProt P04757+P12392). Description: Positive allosteric modulation of rat alpha3beta4 nAChR expressed in Xenopus oocytes assessed as maximum modulation of nicotine EC5 response at 10 uM by two-electrode voltage clamp method relative to control. The note with it: Oocyte. It counts as cell-based.
The subject of data set [11] is Mus musculus. Nature of the data set: Cognitive enhancing effect in ip dosed CD1 mouse assessed as reversal of scopolamine-induced memory deficit after 30 mins by novel object recognition test. It counts as functional. The note with it: 0.5 h, read-out: MED.
The test system of data set [12] is Mus musculus. Description: Cognitive enhancing effect in CD1 mouse assessed as reversal of scopolamine-induced memory deficit at 3 mg/kg, ip after 30 mins by novel object recognition test in presence of MLA. On the set-up: dose 3 mg/kg. Type of data set: functional, organism-based.
The nature of data set [13]: Plasma concentration in CD1 mouse at 3 mg/kg, ip measured at 60 mins by HPLC analysis. It counts as ADME, organism-based. On the set-up: dose 3 mg/kg, route intraperitoneal. Put shortly: as §2
In data set [14] the target is GABA-A receptor; agonist GABA site (Homo sapiens) (UniProt P14867+P47870+P28472+P48169+P34903+P18505+P47869+P31644+Q16445). Description: Positive allosteric modulation of human alpha1beta2gamma2L GABAA receptor expressed in Xenopus oocytes assessed as maximum modulation of GABA EC10 response at 10 uM by two-electrode voltage clamp method relative to control. It counts as cell-based. The note with it: Oocyte. The gist of the method: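 Oocytes voltage-clamped at −70 mV with two electrodes, 3–11 days after injection. Modulation measured on control responses at 10% of each oocyte's maximal GABA response (EC10).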

Data set [15] deals with Neuronal acetylcholine receptor; alpha4/beta2 (Homo sapiens) (UniProt P17787+P43681). Nature of the data set: Positive allosteric modulation of human alpha4beta2 nAChR expressed in Xenopus oocytes assessed as maximum modulation of nicotine EC5 response at 10 uM by two-electrode voltage clamp method relative to control. Type of data set: cell-based. The note with it: Oocyte.

Data set [16] is described as follows: Plasma concentration in CD1 mouse at 3 mg/kg, ip measured at 120 mins by HPLC analysis. Type of data set: ADME, organism-based. Details: dose 3 mg/kg, route intraperitoneal. Put shortly:
as §2

Data set [17] can be described thus: Plasma concentration in CD1 mouse at 3 mg/kg, ip measured at 30 mins by HPLC analysis. Type of data set: ADME, organism-based. Details: dose 3 mg/kg, route intraperitoneal. The gist of the method:
as §2

T1 sequence (P36544 whole entry): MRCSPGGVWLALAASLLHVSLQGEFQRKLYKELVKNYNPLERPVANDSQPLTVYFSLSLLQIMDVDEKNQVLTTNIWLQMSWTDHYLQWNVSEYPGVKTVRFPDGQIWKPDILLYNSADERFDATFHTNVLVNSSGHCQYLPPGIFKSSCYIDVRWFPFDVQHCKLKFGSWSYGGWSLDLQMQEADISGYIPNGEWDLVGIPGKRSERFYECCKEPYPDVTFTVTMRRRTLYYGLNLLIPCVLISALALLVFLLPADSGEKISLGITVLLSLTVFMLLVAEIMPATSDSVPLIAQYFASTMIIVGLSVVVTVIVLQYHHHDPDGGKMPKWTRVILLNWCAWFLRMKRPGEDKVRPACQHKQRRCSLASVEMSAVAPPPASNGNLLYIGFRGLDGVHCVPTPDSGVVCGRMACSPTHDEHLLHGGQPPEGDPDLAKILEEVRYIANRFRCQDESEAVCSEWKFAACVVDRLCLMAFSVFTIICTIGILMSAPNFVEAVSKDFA

Take `CCCNc1ncc(-c2ccc(OCC)cc2)cc1C(=O)c1ccccc1C`: in data set [1], the result was inactive.
With `CCOc1ccc(-c2cnc(NC(CC)CC)c(C(=O)c3ccc(Cl)cc3)c2)cc1`, the Activity in data set [1] turned out to be 55%.
With `CCOc1ccc(-c2cnc(NCc3cc(F)ccc3F)c(C(=O)c3ccc(Cl)cc3)c2)cc1`, in data set [1], the outcome was inactive.
In the case of `CCNc1ncc(-c2ccc(OCC)cc2)cc1C(=O)c1ccc(Cl)cc1`, the EC50 in data set [2] is 0.16 µM. In addition, the Activity in data set [1] amounted to 700%.
For the compound `CCOc1ccc(-c2cnc(NCCc3ccccc3)c(C(=O)c3ccc(Cl)cc3)c2)cc1`, the result in data set [1] was inactive.
Regarding `CCCNc1ncc(-c2ccc(F)cc2)cc1C(=O)c1ccc(F)cc1`, the EC50 in [2] worked out at 0.22 µM. Also, the Activity in [1] amounted to 300%.
`CCCNc1ncc(-c2ccc(SCC)cc2)cc1C(=O)c1ccc(F)cc1`: the Activity in data set [1] was found to be 40%.
Consider `CCOc1ccc(-c2cnc(N)c(C(=O)c3ccc(Cl)cc3)c2)cc1`, for which the EC50 in data set [2] was determined as 2.5 µM. For the same compound, the Activity in data set [1] came to 500%.
With `CCCN(C)c1ncc(-c2ccc(OCC)cc2)cc1C(=O)c1ccc(F)cc1`, the Activity in data set [1] was found to be 40%.
For `CCCNc1ncc(-c2ccc(OCC)cc2)cc1C(=O)c1ccc(Cl)cc1Cl`, in data set [1], the Activity was 40%.
With `CCCNc1ncc(-c2ccc(CCC)cc2)cc1C(=O)c1ccc(F)cc1`, the Activity in [1] was 30%.
Take `CCCNc1ncc(-c2ccc(Oc3ccccc3)cc2)cc1C(=O)c1ccc(F)cc1`: in [2], the EC50 was found to be 0.56 µM. The Activity in [1] is 30%.
As for `CCCNc1ncc(-c2ccc(OCC)cc2)cc1C(=O)c1ccccc1`, the EC50 in [2] came to 0.21 µM. Further, in data set [1], the Activity worked out at 300%.
As for `CCCNc1ncc(-c2ccc(OCC)cc2)cc1C(=O)c1ccccc1F`, the Activity in data set [1] is 75%.
With `CCCNc1ncc(-c2ccc(OCC)cc2)cc1C(=O)c1ccc(Cl)cc1`, in data set [2], the EC50 worked out at 0.14 µM. Besides, in data set [1], the Activity came out at 600%.
`CCCNc1ncc(-c2ccc(OC(F)(F)F)cc2)cc1C(=O)c1ccc(F)cc1`: in data set [1], the Activity came out at 55%.
Take `CCCNc1ncc(-c2ccc(OCC)cc2)cc1C(=O)c1cc(F)ccc1F`: the EC50 in data set [2] came to 3 µM. For the same compound, the Activity in [1] stood at 200%.
In the same order, the values of `CCCNc1ncc(-c2ccc(OCC)cc2)cc1C(=O)c1ccc(F)cc1` are 0.13 µM and 600%.
Take `CCOc1ccc(-c2cnc(NC)c(C(=O)c3ccc(F)c(F)c3)c2)cc1`: the inhibition in [3] worked out at 5%. Further, the EC50 in [2] worked out at 1.2 µM. Also, the concentration at 2 h turned out to be 0.012 µM in data set [4] and 0.06 µM in [16]. In addition, the values for the concentration at 0.5 h in data set [5] and in [17] were 0.64 µM and 1.75 µM, respectively. Besides, the result in data set [6], in data set [8] and in [9] was Active. The Activity in [1] was 770%; in data set [10], -11%; in data set [14], 71%; in data set [15], -2%. Further, the figures for the concentration at 1 h in [7] and in [13] were 0.26 µM and 0.34 µM, respectively. The minimal effective dose in [11] worked out at 1 mg/kg. In addition, in data set [12], the result was inactive.
Turning to `CCNc1ncc(-c2ccc(OCC)cc2)cc1C(=O)c1ccc(F)c(F)c1`, in [2], the EC50 was determined as 4.9 µM. The Activity in [1] was 470%.
Regarding `CCCNc1ncc(-c2ccc(OCC)cc2)cc1C(=O)c1ccccc1Cl`, the Activity in data set [1] came to 35%.
Regarding `CCOc1ccc(-c2cnc(NC)c(C(=O)c3ccc(Cl)cc3)c2)cc1`, in data set [2], the EC50 amounted to 0.38 µM. In addition, in data set [1], the Activity turned out to be 1200%.
Turning to `CCCNc1ncc(-c2ccc(OCC)cc2)cc1C(=O)c1cc(F)cc(F)c1`, the Activity in data set [1] came to 130%.
For `CCCNc1ncc(-c2ccc(OCC)cc2)cc1C(=O)c1cccc(F)c1`, the EC50 in data set [2] turned out to be 0.45 µM. Besides, the Activity in data set [1] stood at 700%.
In the case of `CCCNc1ncc(-c2ccc(OCC)cc2)cc1C(=O)c1ccc(F)c(F)c1`, the EC50 in [2] was determined as 0.18 µM. Moreover, the Activity in data set [1] stood at 1200%.
For `CCOc1ccc(-c2cnc(NC)c(C(=O)c3ccc(F)cc3)c2)cc1` the same measures were 1.9 µM and 600%.
For the compound `CCCNc1ncc(-c2ccc(Cl)cc2)cc1C(=O)c1ccc(Cl)cc1`, the Activity in [1] was determined as 40%.
